Consider 37 sequences from the array DNA melting data of Ke et al. (doi:10.1101/2024.01.08.574731).

Data set [1] in a line: folding enthalpy; higher = less favourable; fluorescence melt of hairpins on a sequencing array, two-state fit. The conditions noted are these: sodium 0.088 M. An outline of the steps: (§1)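 Cy3 signals were normalised both to pre-quench Cy3 and to control constructs. They came from library hairpins carrying annealed Cy3 and quencher oligos on a sequenced MiSeq flow cell, imaged in 50 mM Na-HEPES pH 8.0, 25 mM NaCl, in 2.5 °C steps up to 60 °C. Bootstrapped two-state fits gave melting temperature and folding enthalpy, and four replicates were combined by inverse variance. Fitted temperatures were then raised by 9.35 °C to match UV melts.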

The nature of data set [2]: melting temperature; fluorescence melt of hairpins on a sequencing array, two-state fit, raised by 9.35 °C to match UV melts. As to conditions: sodium 0.088 M. An outline of the steps:
as §1

Consider GTGTCACGAAAGTGGCAC (((.(((....))).))), for which, in data set [1], the folding enthalpy is -155 kJ/mol. For the same sequence, the Tm in data set [2] came to 67.3 °C.

With GCAGGGGGAAACCCTTGC (((.(((....))).))), the folding enthalpy in data set [1] was -129 kJ/mol. Also, the Tm in data set [2] amounted to 52.2 °C.

As to GCACGTCGAAAGACTGC (((.(((....)))))), the folding enthalpy in data set [1] is -115 kJ/mol. Also, in data set [2], the Tm worked out at 56.5 °C.

Regarding GGAAGATCGAAAGATTCC (((..(((....)))))), in data set [1], the folding enthalpy is -56.1 kJ/mol. Besides, the Tm in data set [2] stood at 29.8 °C.

With GTTAGCGGAAACGCCAAC (((.(((....))).))), the folding enthalpy in data set [1] is -72.6 kJ/mol. Further, the Tm in data set [2] came out at 37.4 °C.

With GGAGTTGGAAACAGCTTC (.((.((....)).)).), the folding enthalpy in data set [1] was -155 kJ/mol. In addition, the Tm in data set [2] amounted to 37.1 °C.

Turning to GTAGGTGGAAACATCTGC (.((.((....)).)).), in data set [1], the folding enthalpy is -77.2 kJ/mol. The Tm in data set [2] was determined as 30 °C.

As to GATCAGCCACTGATC ((((((...)))))), the folding enthalpy in data set [1] was -134 kJ/mol. In addition, the Tm in data set [2] was found to be 48.6 °C.

GCCTTCGAAAGAAGTGGC ((((((....)))..))): the folding enthalpy in data set [1] is -91.9 kJ/mol. Further, the Tm in data set [2] amounted to 44.5 °C.

Take GGAGCTCGAAAGAGGTCC (((.(((....))).))): in data set [1], the folding enthalpy is -158 kJ/mol. For the same sequence, the Tm in data set [2] amounted to 65.9 °C.

GACACGCGAAAGCGAGTC (((.(((....))).))): the folding enthalpy in data set [1] was -102 kJ/mol. In addition, in data set [2], the Tm was found to be 60.5 °C.

As to GGATACGGAAACGTATTC (.(((((....))))).), the folding enthalpy in data set [1] was -104 kJ/mol. Moreover, the Tm in data set [2] turned out to be 45.2 °C.

As to GCCTCCCGAAAGGGGGC (((.(((....)))))), the folding enthalpy in data set [1] was -114 kJ/mol. Moreover, the Tm in data set [2] was 67.7 °C.

On to GGAATTGGAAACAATTCC (((((((....))))))), for which the folding enthalpy in data set [1] is -189 kJ/mol. Further, the Tm in data set [2] was 56.3 °C.

As to GCGATCGTTCGC ((((....)))), the folding enthalpy in data set [1] was -121 kJ/mol. The Tm in data set [2] amounted to 50.4 °C.

For GCGGAGACGAAAGTCCGC (((..(((....)))))), in data set [1], the folding enthalpy was -134 kJ/mol. Moreover, in data set [2], the Tm is 58.5 °C.

GATCTTTGTGAAGATC ((((((....)))))): in data set [1], the folding enthalpy is -175 kJ/mol. In addition, in data set [2], the Tm turned out to be 47.7 °C.

As to GCGTCTAACGC ((((...)))), in data set [1], the folding enthalpy is -86.4 kJ/mol. In data set [2], the Tm worked out at 53.3 °C.

Consider GCTAGGCGAAAGCATCGC ((.(.((....)).).)), for which the folding enthalpy in data set [1] was -66.7 kJ/mol. In addition, in data set [2], the Tm was 38 °C.

In the case of GATCAGACGAAAGTCATC (((..(((....)))))), the folding enthalpy in data set [1] is -38.1 kJ/mol. The Tm in data set [2] is 23.3 °C.

In the case of GCAATCGAAAGATTGTGC ((((((....)))..))), the folding enthalpy in data set [1] is -113 kJ/mol. Moreover, the Tm in data set [2] was determined as 51.1 °C.

Regarding GGAGCCGAAAGGCCTTCC ((((((....)))..))), the folding enthalpy in data set [1] was -64.5 kJ/mol. The Tm in data set [2] was 46.2 °C.

Take GAACGCGGAAACACGTTC (((((.(....).))))): in data set [1], the folding enthalpy was -191 kJ/mol. In addition, the Tm in data set [2] was 48.1 °C.

GGGCATCGAAAGATTCCC (((.(((....))).))): in data set [1], the folding enthalpy was -116 kJ/mol. Also, the Tm in data set [2] turned out to be 47.5 °C.

For GATCGTGGTTACGATC ((((((....)))))), in data set [1], the folding enthalpy is -169 kJ/mol. Further, in data set [2], the Tm was 58.3 °C.

For the sequence GCCACGCGAAAGCAAGGC (((..((....))..))), the folding enthalpy in data set [1] was -95.7 kJ/mol. Further, the Tm in data set [2] turned out to be 57.2 °C.

As for GGTCAACCGAAAGGTACC (((..(((....)))))), the folding enthalpy in data set [1] was -66.7 kJ/mol. In addition, the Tm in data set [2] came out at 35.1 °C.

As for GACTGACCGAAAGGTGTC (((..(((....)))))), in data set [1], the folding enthalpy was -70.5 kJ/mol. The Tm in data set [2] came to 41.4 °C.

As to GAACGCGAAAGCGGCTTC ((((((....)))..))), the folding enthalpy in data set [1] was -62.3 kJ/mol. For the same sequence, the Tm in data set [2] came out at 53.3 °C.

Consider GTCAGCGAAAGCTCTGAC ((((((....)))..))), for which the folding enthalpy in data set [1] was -77.3 kJ/mol. Also, in data set [2], the Tm was found to be 37.3 °C.

In the case of GGCATTGGAAACAGTGTC (.((.((....)).)).), in data set [1], the folding enthalpy was -71 kJ/mol. In addition, the Tm in data set [2] was found to be 31.9 °C.

On to GTTGCGACGAAAGTCAAC (((..(((....)))))), for which the folding enthalpy in data set [1] was -70.5 kJ/mol. Besides, the Tm in data set [2] was determined as 33.5 °C.

As for GATCGTGAGACGATC ((((((...)))))), the folding enthalpy in data set [1] was -142 kJ/mol. In addition, the Tm in data set [2] came out at 54 °C.

Regarding GGTTGCGGAAACGCGACC (((.(((....))).))), the folding enthalpy in data set [1] was -158 kJ/mol. For the same sequence, the Tm in data set [2] was determined as 65.8 °C.

Turning to GCCCCGCGAAAGCAAGGC (((..((....))..))), the folding enthalpy in data set [1] was -67.8 kJ/mol. In addition, the Tm in data set [2] came out at 46.5 °C.

For GGTCGTGGAAACATGGCC ((.(.((....)).).)), the folding enthalpy in data set [1] is -101 kJ/mol. In addition, the Tm in data set [2] turned out to be 45.8 °C.

For the sequence GGCGACACGAAAGTGGCC (((..(((....)))))), in data set [1], the folding enthalpy is -63.2 kJ/mol. Further, in data set [2], the Tm was 53.1 °C.
